{
  "source": "ChEMBL document CHEMBL1123921",
  "about": "“Quinolonecarboxylic acids. 2. Synthesis and antibacterial evaluation of 7-oxo-2,3-dihydro-7H-pyrido[1,2,3-de][1,4]benzothiazine-6-carboxylic acids” (J Med Chem, 1987)",
  "key": {"[1]": {"experiment": "Ratio of tissue (kidney) levels to plasma levels after 1 hr of treatment", "format": "ADME", "summary_of_the_method": "(§1)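 Male Wistar rats received 50 mg/kg po and were killed at 1 and 15 h. Tissue homogenates and plasma extracted with CHCl₃ after adding internal standard and pH 6.2 citrate buffer. Drug quantified by C-18 HPLC with UV at 245 nm. Tissue level divided by plasma level.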"}, "[2]": {"experiment": "Time taken for peak plasma concentration at a dose of 400 mg/kg, oral route in human", "format": "ADME, organism-based", "set-up": "dose 400 mg/kg, route oral", "summary_of_the_method": "(§2)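 Four healthy volunteers of both sexes took oral capsules (100 mg units) at three dose levels. Venous blood drawn into heparinized tubes and plasma obtained by low-speed centrifugation. Urine collected. Unchanged drug in plasma and urine determined by C-18 HPLC after CHCl₃ extraction, with UV detection at 245 nm.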"}, "[3]": {"experiment": "in vivo", "details": "kidney, po, 50 mg/kg"}, "[4]": {"experiment": "Lethal dose after single iv administration to mouse was determined", "format": "toxicity, organism-based", "details": "in vivo"}, "[5]": {"experiment": "Peak plasma concentration at a dose of 20 mg/kg, oral route in dog(beagle) suspended in carboxymethyl cellulose (CMC)", "format": "ADME, organism-based, Canis lupus familiaris", "set-up": "dose 20 mg/kg, route oral", "details": "read-out: Activity", "summary_of_the_method": "(§3)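 Four male beagle dogs or two Macaca fascicularis monkeys dosed orally, suspended in carboxymethyl cellulose. Venous blood collected into heparinized tubes and plasma separated by low-speed centrifugation. Urine gathered in metabolic cages. Unchanged drug measured by C-18 HPLC (extraction, UV 245 nm).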"}, "[6]": {"experiment": "Peak plasma concentration at a dose of 200 mg/kg, oral route in human", "format": "ADME, organism-based", "set-up": "dose 200 mg/kg, route oral", "details": "read-out: Activity", "summary_of_the_method": "as §2"}, "[7]": {"test_system": "Homo sapiens", "experiment": "Urinary clearance was determined at 100 mg/kg oral dosage in human", "format": "ADME, organism-based, Urine", "set-up": "dose 100 mg/kg, route oral", "details": "in vivo", "summary_of_the_method": "as §2"}, "[8]": {"experiment": "Half life period was determined for the compound at 50 mg/kg concentration, os route", "details": "in vivo, po"}, "[9]": {"experiment": "Time taken for peak plasma concentration at a dose of 200 mg/kg, oral route in human", "format": "ADME, organism-based", "set-up": "dose 200 mg/kg, route oral", "summary_of_the_method": "as §2"}, "[10]": {"test_system": "Rattus norvegicus", "experiment": "Volume of distribution at a dose of 10 mg/kg, intraperitoneal route in rat suspended in carboxymethyl cellulose (CMC)", "format": "ADME, organism-based", "set-up": "dose 10 mg/kg, route intraperitoneal", "details": "in vivo, ip", "summary_of_the_method": "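Fasted male Wistar rats (180–230 g) given the drug ip in carboxymethyl cellulose. Plasma and urine extracted with CHCl₃ from citrate buffer pH 6.2 with internal standard. Analysis by reverse-phase C-18 HPLC, 0.1% AcOH/MeOH gradient, 245 nm UV. Urinary clearance and total clearance derived as pharmacokinetic parameters.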"}, "[11]": {"experiment": "Tissue levels determined 1 hr after peroral dose of 50 mg/kg in kidney", "details": "po"}, "[12]": {"experiment": "in vivo", "details": "po, 25 mg/kg"}, "[13]": {"test_system": "Morganella morganii", "experiment": "In vitro antibacterial activity against clinical isolates of Proteus morganii 27 (gram negative) by agar dilution assay.", "format": "functional", "summary_of_the_method": "(§4)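 Agar dilution on Isosensitest agar; compound incorporated by twofold serial dilution. Overnight broth cultures delivered by multipoint inoculator at 10⁵ CFU per point. Plates read after 18 h at 37 °C. MIC taken as the lowest concentration giving complete growth inhibition.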"}, "[14]": {"test_system": "Pseudomonas aeruginosa", "experiment": "In vitro antibacterial activity against clinical isolates of Pseudomonas aeruginosa 2437 (gram negative) by agar dilution assay.", "format": "functional", "summary_of_the_method": "as §4"}, "[15]": {"experiment": "Peak plasma concentration at a dose of 25 mg/kg, os route in rat suspended in carboxymethyl cellulose (CMC)", "format": "ADME, organism-based", "set-up": "dose 25 mg/kg", "details": "po, read-out: Activity", "summary_of_the_method": "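Fasted male Wistar rats (180–230 g) dosed orally, suspended in carboxymethyl cellulose. Plasma and urine assayed by HPLC: sample plus internal standard and citrate buffer (0.1 M, pH 6.2), extracted into CHCl₃, dried, redissolved in MeOH. Separation on C-18 with 0.1% AcOH/MeOH gradient, UV detection at 245 nm.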"}, "[16]": {"experiment": "Plasma levels determined 1 hr after peroral dose of 50 mg/kg", "details": "po"}, "[17]": {"experiment": "in vivo", "details": "plasma, po, 50 mg/kg"}, "[18]": {"experiment": "Half life period was determined for the compound at 100 mg/kg concentration, oral route in human", "format": "ADME, organism-based", "set-up": "dose 100 mg/kg, route oral", "details": "in vivo", "summary_of_the_method": "as §2"}, "[19]": {"experiment": "in vivo", "details": "ip, 25 mg/kg"}, "[20]": {"test_system": "Escherichia coli", "experiment": "In vitro antibacterial activity against clinical isolates of Escherichia coli 15 (gram negative) by agar dilution assay.", "format": "functional", "summary_of_the_method": "as §4"}, "[21]": {"experiment": "Half life period was determined for the compound at 20 mg/kg concentration, oral route in monkey (Macaca fascicularis)", "format": "ADME, organism-based", "set-up": "dose 20 mg/kg, route oral", "details": "cynomolgus monkey, in vivo", "summary_of_the_method": "as §3"}, "[22]": {"experiment": "Ratio of tissue (heart) levels to plasma levels after 15 hr of treatment", "format": "ADME", "summary_of_the_method": "as §1"}, "[23]": {"experiment": "Ratio of tissue (liver) levels to plasma levels after 15 hr of treatment", "format": "ADME", "summary_of_the_method": "as §1"}, "[24]": {"experiment": "Lethal dose after single iv administration to rat was determined", "format": "toxicity, organism-based", "details": "in vivo", "summary_of_the_method": "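Male Wistar rats (130-150 g) were given single intravenous doses at no fewer than three levels. Deaths were counted over 14 days, and LD50 was calculated by the Litchfield and Wilcoxon method.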"}, "[25]": {"experiment": "Urinary excretion for the compound was evaluated as percent dose excreted at 100 mg/kg oral dosage in human", "format": "ADME, organism-based", "set-up": "dose 100 mg/kg, route oral", "details": "urine", "summary_of_the_method": "as §2"}, "[26]": {"experiment": "Peak plasma concentration at a dose of 50 mg/kg, os route in rat suspended in carboxymethyl cellulose (CMC)", "format": "ADME, organism-based", "set-up": "dose 50 mg/kg", "details": "po, read-out: Activity", "summary_of_the_method": "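Fasted male Wistar rats (180–230 g), drug suspended in carboxymethyl cellulose, given orally or ip. Plasma (heparinized) and urine from metabolic cages were sampled at various times. The unchanged drug was measured by HPLC after CHCl3 extraction at pH 6.2 with an internal standard, on a C-18 column with an AcOH/MeOH gradient and UV detection at 245 nm. Interassay and intraassay variability was about 10%.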"}, "[27]": {"experiment": "Urinary excretion for the compound was evaluated as percent dose excreted at 400 mg/kg oral dosage in human", "format": "ADME, organism-based", "set-up": "dose 400 mg/kg, route oral", "details": "urine", "summary_of_the_method": "as §2"}},
  "data": [
    {"smiles": "CN1CCN(c2c(F)cc3c(=O)c(C(=O)O)cn4c3c2SCC4)CC1", "note": "[RUFLOXACIN]", "values": [
      {"measurement": "Kp at 1 h", "setting": "[1]", "value": 6},
      {"measurement": "Tmax", "setting": "[2]", "value": 2, "unit": "h"},
      {"measurement": "concentration at 15 h", "setting": "[3]", "value": 8000, "unit": "ng/mL"},
      {"measurement": "LD50", "setting": "[4]", "value": 224, "unit": "mg/kg"},
      {"measurement": "Cmax", "setting": "[5]", "value": 5700, "unit": "ng/mL"},
      {"measurement": "Cmax", "setting": "[6]", "value": 1920, "unit": "ng/mL"},
      {"measurement": "CL_renal", "setting": "[7]", "value": 5.6, "unit": "mL/h/kg"},
      {"measurement": "half-life", "setting": "[8]", "value": 8.7, "unit": "h"},
      {"measurement": "Tmax", "setting": "[9]", "value": 4, "unit": "h"},
      {"measurement": "Vd", "setting": "[10]", "value": 3, "unit": "L/kg"},
      {"measurement": "concentration at 1 h", "setting": "[11]", "value": 61000, "unit": "ng/mL"},
      {"measurement": "half-life", "setting": "[12]", "value": 8.7, "unit": "h"},
      {"measurement": "MIC", "setting": "[13]", "value": 1.56, "unit": "µg/mL"},
      {"measurement": "MIC", "setting": "[14]", "value": 12.5, "unit": "µg/mL"},
      {"measurement": "Cmax", "setting": "[15]", "value": 6000, "unit": "ng/mL"},
      {"measurement": "concentration at 1 h", "setting": "[16]", "value": 10000, "unit": "ng/mL"},
      {"measurement": "concentration at 15 h", "setting": "[17]", "value": 3000, "unit": "ng/mL"},
      {"measurement": "half-life", "setting": "[18]", "value": 30, "unit": "h"},
      {"measurement": "half-life", "setting": "[19]", "value": 9.9, "unit": "h"},
      {"measurement": "MIC", "setting": "[20]", "value": 0.78, "unit": "µg/mL"},
      {"measurement": "half-life", "setting": "[21]", "value": 50, "unit": "h"},
      {"measurement": "Kp at 15 h", "setting": "[22]", "value": 1.7},
      {"measurement": "Kp at 15 h", "setting": "[23]", "value": 3.7},
      {"measurement": "LD50", "setting": "[24]", "value": 285, "unit": "mg/kg"},
      {"measurement": "dose excreted", "setting": "[25]", "value": 45, "unit": "%"},
      {"measurement": "Cmax", "setting": "[26]", "value": 8000, "unit": "ng/mL"},
      {"measurement": "dose excreted", "setting": "[27]", "value": 33, "unit": "%"}
    ]}
  ]
}
